Test results reported in ChEMBL document CHEMBL3124900, “Discovery and early clinical evaluation of BMS-605339, a potent and orally efficacious tripeptidic acylsulfonamide NS3 protease inhibitor for the treatment of hepatitis C virus infection” (J Med Chem, 2014).
Activity calls are given as the source filed them. The rule behind the calls is not given here.

Columns and labels:
[1] = AUC in intraduodenally dosed Sprague-Dawley rat plasma measured over 4 hrs by LC/MS/MS analysis; assay type: ADME, organism-based; set-up: time < 4 hr, route intraduodenal; conditions: Sprague-Dawley, plasma
How it was run: (§1)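 Abbreviated rat screen: surgically prepared rats were dosed intraduodenally. Plasma was sampled over 4 h, and liver was collected at the 4 h end point. Plasma was precipitated with two volumes of ACN plus internal standard. Liver was weighed and homogenized in 2 volumes of 20% Hanks buffered salt solution/80% ACN. Both were quantified by LC/MS/MS.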

Liver = test: Drug uptake in intraduodenally dosed Sprague-Dawley rat liver measured per gm of tissue over 4 hrs by LC/MS/MS analysis; assay type: ADME, organism-based; conditions: in vivo, other; how it was run: as §1
[2] = AUC in Sprague-Dawley rat at 15 mg/kg, po administered via gavage by LC/MS/MS analysis; assay type: ADME, organism-based; set-up: dose 15 mg/kg, route oral; conditions: plasma
Hepatitis C virus [3] = test: Antiviral activity against Hepatitis C virus genotype 1 infected in human assessed as reduction in plasma viral load administered orally measured after 12 hrs; assay type: functional, organism-based; conditions: Hepacivirus hominis
How it was run: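 HCV genotype 1-infected subjects received single oral doses of 10, 60 or 120 mg. Plasma HCV RNA was followed, and mean log10 reduction in viral load was read 12 h after dosing.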

[4] = test system: Canine parainfluenza virus; test: Antiviral activity against Canine parainfluenza virus; assay type: functional
Homo sapiens [5] = test: Cardiovascular toxicity in Hepatitis C virus genotype 1 infected human assessed as junctional rhythm disturbances at 120 mg, po by electrocardiography; assay type: organism-based; conditions: in vivo
Homo sapiens [6] = test: Cardiovascular toxicity in healthy human assessed as PR-interval prolongation at 120 mg, po by electrocardiography; assay type: organism-based; conditions: in vivo
[7] = Binding affinity to P-glycoprotein (unknown origin); assay type: ADME; conditions: human
Homo sapiens [8] = test: Cardiovascular toxicity in Hepatitis C virus genotype 1 infected human assessed as PR-interval prolongation at 120 mg, po by electrocardiography; assay type: organism-based; conditions: in vivo
Hepatitis C virus [9] = test: Antiviral activity against Hepatitis C virus genotype 1b Con1 after 4 days by cell-based replicon assay; assay type: functional, organism-based, Hepacivirus hominis; conditions: isolate Con1, 96 h
[10] = test system: Human immunodeficiency virus; test: Antiviral activity against Human immunodeficiency virus; assay type: functional, organism-based
[11] = Apparent terminal half life in Sprague-Dawley rat at 5 mg/kg, iv by LC/MS/MS analysis; assay type: ADME, organism-based; set-up: dose 5 mg/kg, route intravenous; conditions: in vivo, read-out: betat1/2(app) (converted)
[12] = Ratio of drug level in liver to plasma in Beagle dog at 14 mg/kg, po measured after 24 hrs by LC/MS/MS analysis; assay type: ADME, organism-based, Canis lupus familiaris; set-up: dose 14 mg/kg, route oral
How it was run: (§2)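 Single oral dose (dog 14 mg/kg, rat 15 mg/kg), with liver and plasma sampled 24 h post-dose. Plasma was precipitated with two volumes of ACN containing internal standard and centrifuged. Tissue was weighed and homogenized in 2 volumes of 20% Hanks buffer/80% ACN. LC/MS/MS used a C18 column at 60 °C, ammonium formate/formic acid water–methanol gradient, and SRM detection. LLQ was 5 nM. Ratio is liver over plasma level.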

Cytochrome P450 3A4 = Cytochrome P450 3A4 (Homo sapiens, UniProt P08684); test: Inhibition of CYP3A4 (unknown origin); assay type: ADME
Chain of Cytochrome P450 3A4 (P08684 whole entry): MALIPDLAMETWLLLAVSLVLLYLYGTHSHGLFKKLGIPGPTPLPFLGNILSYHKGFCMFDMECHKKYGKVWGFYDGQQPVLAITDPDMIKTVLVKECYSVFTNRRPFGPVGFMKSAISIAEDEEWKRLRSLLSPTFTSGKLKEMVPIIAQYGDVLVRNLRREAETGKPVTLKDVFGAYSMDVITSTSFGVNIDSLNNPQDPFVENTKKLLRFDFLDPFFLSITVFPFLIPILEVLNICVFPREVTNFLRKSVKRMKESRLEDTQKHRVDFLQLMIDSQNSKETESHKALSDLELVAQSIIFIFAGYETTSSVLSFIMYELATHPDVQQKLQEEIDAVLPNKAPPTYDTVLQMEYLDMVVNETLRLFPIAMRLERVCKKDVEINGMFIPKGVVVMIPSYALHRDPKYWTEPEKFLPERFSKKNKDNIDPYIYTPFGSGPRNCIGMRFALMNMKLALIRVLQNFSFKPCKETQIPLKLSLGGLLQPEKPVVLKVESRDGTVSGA

[13] = Oral bioavailability in Sprague-Dawley rat at 15 mg/kg administered via gavage by LC/MS/MS analysis; assay type: ADME, organism-based; conditions: in vivo
[14] = Cytotoxicity against human HuH7 cells; assay type: cell-based; conditions: Huh-7 cells
[15] = Tmax in po dosed human; assay type: ADME, organism-based; conditions: in vivo
[16] = Oral bioavailability in Beagle dog by LC/MS/MS analysis; assay type: ADME, organism-based, Canis lupus familiaris; conditions: in vivo
[17] = Drug uptake into human hepatocytes by silicone oil layer method; assay type: ADME, cell-based, Hepatocyte
[18] = Drug uptake into dog hepatocytes by silicone oil layer method; assay type: ADME, cell-based, Canis lupus familiaris, Hepatocyte
Homo sapiens [19] = test: Cardiovascular toxicity in Hepatitis C virus genotype 1 infected human assessed as mild bradycardia at 120 mg, po by electrocardiography; assay type: organism-based; conditions: in vivo
[20] = Ratio of drug level in liver to plasma in Sprague-Dawley rat at 15 mg/kg, po administered via gavage measured after 24 hrs by LC/MS/MS analysis; assay type: ADME, organism-based; set-up: dose 15 mg/kg, route oral; how it was run: as §2
Hepatitis C virus [21] = test: Antiviral activity against Hepatitis C virus genotype 1a H77 assessed as inhibition of HCV replicon-encoded Renilla luciferase reporter activity after 4 days by cell-based HCV replicon assay; assay type: functional, organism-based, Hepacivirus hominis; conditions: genotype 1a H77, 96 h
[22] = test system: Bovine viral diarrhea virus 1; test: Antiviral activity against Bovine viral diarrhea virus; assay type: functional, organism-based
[23] = Oral bioavailability in cynomolgus monkey at 3 mg/kg administered via gavage by LC/MS/MS analysis; assay type: ADME, organism-based, Macaca fascicularis; conditions: in vivo
[24] = Half life in rat liver microsomes at 3 uM by LC/MS/MS analysis; assay type: ADME
How it was run: (§3)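 Pooled liver microsomes were run in triplicate per species. Each incubation held 3 μM test compound in 0.1 M potassium phosphate pH 7.4 at 37 °C, with 0.9 mg/mL microsomal protein, 0.033 mM MgCl2 and an NADPH-regenerating system. Proteins were precipitated with two volumes of ACN containing internal standard, and supernatants were analysed by LC/MS/MS.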

[25] = Drug uptake into Sprague-Dawley rat hepatocytes by silicone oil layer method; assay type: ADME, cell-based, Hepatocyte
[26] = Terminal half life in po dosed human; assay type: ADME, organism-based; conditions: in vivo, read-out: beta t1/2 (converted)
Homo sapiens [27] = test: Cardiovascular toxicity in healthy human assessed as junctional rhythm disturbances at 120 mg, po by electrocardiography; assay type: organism-based; conditions: in vivo
[28] = Genotoxicity in micronucleus (unknown origin)
Salmonella typhimurium = test: Mutagenicity in Salmonella typhimurium by Ames test; assay type: toxicity, organism-based; conditions: salmonella enterica subsp. enterica serovar typhimurium
Homo sapiens [29] = test: Cardiovascular toxicity in healthy human assessed as mild bradycardia at 120 mg, po by electrocardiography; assay type: organism-based; conditions: in vivo
[30] = Drug uptake in Sprague-Dawley rat liver at 20 mg/kg, po administered via gavage measured after 8 hrs by LC/MS/MS analysis; assay type: ADME, organism-based; set-up: dose 20 mg/kg, route oral; conditions: read-out: Drug uptake
[31] = AUC in Sprague-Dawley rat at 20 mg/kg, po administered via gavage by LC/MS/MS analysis; assay type: ADME, organism-based; set-up: dose 20 mg/kg, route oral; conditions: plasma
[32] = AUC in Beagle dog at 3 mg/kg by LC/MS/MS analysis; assay type: ADME, organism-based, Canis lupus familiaris; set-up: dose 3 mg/kg; conditions: plasma
[33] = Whole body plasma clearance in Sprague-Dawley rat at 5 mg/kg, iv by LC/MS/MS analysis; assay type: ADME, organism-based; set-up: dose 5 mg/kg, route intravenous
[34] = Half life in dog liver microsomes at 3 uM by LC/MS/MS analysis; assay type: ADME, Canis lupus familiaris; how it was run: as §3
[35] = Apparent terminal half life in Beagle dog at 3 mg/kg, iv by LC/MS/MS analysis; assay type: ADME, organism-based, Canis lupus familiaris; set-up: dose 3 mg/kg, route intravenous; conditions: in vivo, read-out: betat1/2(app) (converted)
[36] = Inhibition of Hepatitis C virus genotype 1a H77 recombinant NS3/4A protease expressed in Escherichia coli BL21 (DE3) cell using Ac-Asp-Glu-Asp(EDANS)-Glu-Glu-Abu[C(O)-O]-Ala-Ser-Lys(DABCYL)-NH2 as substrate by FRET assay; set-up: species or system Hepatitis C virus (isolate H77)
[37] = Whole body plasma clearance in Beagle dog at 3 mg/kg, iv by LC/MS/MS analysis; assay type: ADME, organism-based, Canis lupus familiaris; set-up: dose 3 mg/kg, route intravenous
[38] = Plasma concentration in Sprague-Dawley rat at 20 mg/kg, po administered via gavage measured after 8 hrs by LC/MS/MS analysis; assay type: ADME, organism-based; set-up: dose 20 mg/kg, route oral
[39] = Drug uptake in Sprague-Dawley rat liver at 20 mg/kg, po administered via gavage measured after 4 hrs by LC/MS/MS analysis; assay type: ADME, organism-based; set-up: dose 20 mg/kg, route oral; conditions: read-out: Drug uptake
[40] = Plasma concentration in Sprague-Dawley rat at 20 mg/kg, po administered via gavage measured after 4 hrs by LC/MS/MS analysis; assay type: ADME, organism-based; set-up: dose 20 mg/kg, route oral
[41] = Drug uptake in iv dosed Sprague-Dawley rat liver measured after 24 hrs by LC/MS/MS analysis; assay type: ADME, organism-based; conditions: read-out: Drug uptake
[42] = Drug uptake in Sprague-Dawley rat liver at 15 mg/kg, po administered via gavage measured after 24 hrs by LC/MS/MS analysis; assay type: ADME, organism-based; set-up: dose 15 mg/kg, route oral; conditions: read-out: Drug uptake
How it was run: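 Rats were dosed orally at 15 mg/kg, and liver and plasma were collected 24 h post-dose. Plasma was treated with two volumes of ACN containing internal standard. Tissue was homogenized in 2 volumes of 20% HBSS/80% ACN. Analysis was by LC/MS/MS on a C18 column at 60 °C, using an ammonium formate/formic acid water–methanol gradient, SRM detection and a 5 nM LLQ.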

C=C[C@@H]1C[C@]1(NC(=O)[C@@H]1C[C@@H](Oc2nccc3cc(OC)ccc23)CN1C(=O)[C@@H](NC(=O)OC(C)(C)C)C(C)(C)C)C(=O)NS(=O)(=O)C1CC1
AUC at 4 h [1]: 10400 nM·h
Drug uptake (Liver): 64710 ng
AUC [2]: 14100 nM·h
Activity (Hepatitis C virus [3]): Dose-dependent effect
Activity [4]: inactive
Activity (Homo sapiens [5]): Toxic
Activity (Homo sapiens [6]): Toxic
Activity [7]: Active
Activity (Homo sapiens [8]): Toxic
EC50 (Hepatitis C virus [9]): 2.8 nM
Activity [10]: inactive
half-life [11]: 4.4 h
Kp at 24 h [12]: 75
IC50 (Cytochrome P450 3A4): 2000 nM
bioavailability [13]: 18%
CC50 [14]: > 100000 nM
Tmax [15]: 1.5 h
bioavailability [16]: 51%
Km [17]: 1.4 µM
Km [18]: 1.4 µM
Activity (Homo sapiens [19]): Toxic
Kp at 24 h [20]: 136
EC50 (Hepatitis C virus [21]): 8.3 nM
Activity [22]: inactive
bioavailability [23]: < 1%
half-life at 3 µM [24]: > 1 h
Km [25]: 1.4 µM
half-life [26]: 4 h
Activity (Homo sapiens [27]): Toxic
Activity [28]: Non-toxic
Activity (Salmonella typhimurium): Non-toxic
Activity (Homo sapiens [29]): Toxic

C=C[C@@H]1C[C@]1(NC(=O)[C@@H]1C[C@@H](Oc2cc(-c3ccccc3)nc3cc(OC)ccc23)CN1C(=O)[C@@H](NC(=O)OC(C)(C)C)C(C)(C)C)C(=O)NS(=O)(=O)C1CC1
AUC at 4 h [1]: 77 nM·h
Drug uptake (Liver): 7850 ng
AUC [2]: 577 nM·h
concentration at 8 h [30]: 0.6 µM
AUC [31]: 730 nM·h
AUC [32]: 2000 nM·h
clearance [33]: 3.3 L/h/kg
half-life at 3 µM [34]: 2.83 h
EC50 (Hepatitis C virus [9]): 4 nM
half-life [35]: 0.6 h
half-life [11]: 1 h
IC50 [36]: 1 nM
clearance [37]: 0.96 L/h/kg
concentration at 8 h [38]: 0.004 µM
concentration at 4 h [39]: 5.8 µM
concentration at 4 h [40]: 0.58 µM

C=C[C@@H]1C[C@]1(NC(=O)[C@@H]1C[C@@H](Oc2ncc(OC)c3ccccc23)CN1C(=O)[C@@H](NC(=O)OC(C)(C)C)C(C)(C)C)C(=O)NS(=O)(=O)C1CC1
AUC at 4 h [1]: 280 nM·h
Drug uptake (Liver): 232200 ng
AUC [2]: 370 nM·h
clearance [33]: 10.9 L/h/kg
EC50 (Hepatitis C virus [9]): 19 nM
half-life [11]: 9.8 h
IC50 [36]: 2 nM
concentration at 24 h [41]: 8 µM
CC50 [14]: 76000 nM
concentration at 24 h [42]: 4.2 µM
